What was measured:
Rotifers [1] = test: Cytoprotection against hydrogen peroxide-induced toxicity in rotifer assessed as viability at 10 uM; type: functional, Rotifera
How it was run: (§1)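 Whole rotifers were exposed for 24 h to oxidotoxin (hydrogen peroxide or doxorubicin, 200 µM), with nitrone antioxidant added at 10 µM. Read-out was the percentage of viable organisms. Data are mean ± SEM (N = 10). Comparison was against vehicle control by ANOVA followed by Bonferroni t-test.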

Rattus norvegicus [2] = species on record: Rattus norvegicus; test: Inhibition of peroxynitrite-induced inactivation of mitochondrial NADH:ubiquinone oxidoreductase iron sulfur cluster N2 at 10 uM
How it was run: (§2)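 Rat brain submitochondrial particles were incubated for 30 min with hydrogen peroxide, peroxynitrite or doxorubicin, with or without nitrone at 10 µM. Complex I iron sulfur cluster N2 activity was measured as ferricyanide reduction. The value is the percentage inhibition of oxidative inactivation. Data are mean ± SEM (N = 10). Controls were vehicle-treated particles exposed to oxidotoxin alone; statistics were ANOVA with Bonferroni t-test.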

Rattus norvegicus [3] = species on record: Rattus norvegicus; test: Inhibition of doxorubicin-induced inactivation of mitochondrial NADH:ubiquinone oxidoreductase iron sulfur cluster N2 at 10 uM; how it was run: as §2
[4] = Cytoprotection in rat mixed cortical cells cultures assessed as inhibition of peroxynitrite-induced cell death at 10 uM after 24 hrs; type: functional
How it was run: (§3)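 Mixed cortical cultures were treated for 24 h with oxidotoxin (hydrogen peroxide, peroxynitrite or doxorubicin, 200 µM), with antioxidant added at 10 µM. The value is the percentage inhibition of Trypan blue absorbance, read as enhanced cell survival. Data are mean ± SEM (N = 10). Comparison was against vehicle control by ANOVA with Bonferroni t-test.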

[5] = Cytoprotection in rat mixed cortical cells cultures assessed as inhibition of hydrogen peroxide-induced cell death at 10 uM after 24 hrs; type: functional; how it was run: as §3
Rotifers [6] = test: Cytoprotection against doxorubicin-induced toxicity in rotifer assessed as viability at 10 uM; type: functional, Rotifera; how it was run: as §1
[7] = Cytoprotection in rat mixed cortical cells cultures assessed as inhibition of doxorubicin-induced cell death at 10 uM after 24 hrs; type: functional; how it was run: as §3
Rattus norvegicus [8] = species on record: Rattus norvegicus; test: Inhibition of hydrogen peroxide-induced inactivation of mitochondrial NADH:ubiquinone oxidoreductase iron sulfur cluster N2 at 10 uM; how it was run: as §2
[9] = Toxicity against rat mixed cortical cells cultures at 10 uM; type: cell-based

inhibition (Rattus norvegicus [2]) [%] | inhibition (Rattus norvegicus [3]) [%] | inhibition (Rattus norvegicus [8]) [%] | SMILES | Activity (Rotifers [1]) [%] | inhibition at 10 µM [4] [%] | inhibition at 10 µM [5] [%] | Activity (Rotifers [6]) [%] | inhibition at 10 µM [7] [%] | Activity [9]
27.6 | 44.3 | 35 | CC(C)(C)/[N+]([O-])=C/c1ccccc1 | 25.6 | 20.6 | 25 | 18.7 | 24.2 | –
40.5 | 83.5 | 59.2 | CCCCCCCC(=O)NCC(C)(C)/[N+]([O-])=C/c1ccc(C(=O)NCC(=O)NC(CO)(CO)CO)cc1 | 24.1 | 30.5 | 33.8 | 54.3 | 74.3 | –
72.5 | 90.7 | 78.3 | CCCCCCCC(=O)NCC(C)(C)/[N+]([O-])=C/c1ccc(CNC(=O)[C@H](O)[C@H](O)[C@H](O[C@@H]2O[C@H](CO)[C@H](O)[C@H](O)[C@H]2O)[C@@H](O)CO)cc1 | 83 | 61 | 81 | 85.8 | 82 | –
– | – | – | CCCCCCCC(=O)NCC(C)(C)/[N+]([O-])=C/c1ccccc1OCC | – | – | – | – | – | Toxic
39.3 | 57.3 | 51.9 | CC(C)(CNC(=O)CCC(F)(F)C(F)(F)C(F)(F)C(F)(F)C(F)(F)C(F)(F)F)/[N+]([O-])=C/c1ccc(CNC(=O)[C@H](O)[C@H](O)[C@H](O[C@@H]2O[C@H](CO)[C@H](O)[C@H](O)[C@H]2O)[C@@H](O)CO)cc1 | 40.6 | 40.1 | 63.4 | 30.6 | 34.9 | –
17.3 | 13.5 | 25.1 | CC(C)(C)/[N+]([O-])=C\c1ccc(CNC(=O)[C@@H](O)[C@H](O)[C@H](O[C@@H]2O[C@H](CO)[C@H](O)[C@H](O)[C@H]2O)C(O)CO)cc1 (stereo partly specified) | 18.6 | 17.3 | 18.3 | 18.2 | 18.5 | –

From ChEMBL document CHEMBL1148719, “Fine-tuning the amphiphilicity: a crucial parameter in the design of potent alpha-phenyl-N-tert-butylnitrone analogues” (J Med Chem, 2007)
